From PubChem
aDG glyco up: increases alpha dystroglycan glycosylation | activation, % at 10 µM | Pro5-aDG cells, alpha-DG glycosylation AlphaScreen (IIH6); 0% Pro5, 100% B10-LARGE cell signal | 0.22% of 360,000 active | AID 624168;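 active = activation of at least 8% versus controls, or a plate z-score of at least 8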;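 also: Pro5 are CHO cells carrying HIG-tagged alpha-DG that lacks glycosylation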
GASC-1 inh: human JMJD2C demethylase inhibition; GST-JMJD2C(1-420) H3K9me3 demethylation, DELFIA europium; Q9H3R0; AID 2099; 0.069% of 330,000 active; inhibition, % at 2.35 µM;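 active = more than half of a compound's replicate wells show inhibition beyond 50%, single wells judged on their own value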;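 also: signal counts dimethyl H3K9 product captured on neutravidin plate; 0% = median of DMSO wells and 100% = 0.3 times that DMSO median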
Target sequence (Q9H3R0 1-420 limits assumed): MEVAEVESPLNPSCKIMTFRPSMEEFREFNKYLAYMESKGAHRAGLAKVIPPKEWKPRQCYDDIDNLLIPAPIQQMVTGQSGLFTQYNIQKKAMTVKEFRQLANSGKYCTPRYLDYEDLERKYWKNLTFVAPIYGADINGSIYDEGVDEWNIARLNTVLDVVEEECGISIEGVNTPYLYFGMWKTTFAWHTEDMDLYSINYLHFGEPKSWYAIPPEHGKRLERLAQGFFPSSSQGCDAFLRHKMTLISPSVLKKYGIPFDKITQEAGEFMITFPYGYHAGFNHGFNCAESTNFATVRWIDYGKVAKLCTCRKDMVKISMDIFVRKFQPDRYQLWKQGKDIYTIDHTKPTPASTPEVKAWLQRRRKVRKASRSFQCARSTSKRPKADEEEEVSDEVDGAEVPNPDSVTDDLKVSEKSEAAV
NR3A LBD binder: modulates the human NR3A ligand-binding domain | Tm shift relative to glycine control, % at 25 µM | AID 1259313 | NR3A LBD differential scanning fluorimetry, Tm shift; 0% = protein alone, 100% = glycine-bound protein | 2.5% of 340,000 active;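 active = melting temperature shift of at least 10% of the positive control shift, at one fixed dose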
GC-B act: GC-B (human) receptor activation; P20594; HEK293-GC-B cells, CNP EC30, cGMP TR-FRET; 0% at EC30 CNP, 100% saturating CNP; activation, % at 10 µM; 0.11% of 370,000 active;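 active = activation at 10 µM reaching about 35% in either raw or pattern-adjusted values, limit read from the data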
NPR1 activator: GC-A (human) enzyme activation; P16066; HEK293 GC-A cells, cGMP TR-FRET, EC30 ANP; 0% at EC30 ANP, 100% saturating ANP; activation, % at 10 µM; 0.14% of 370,000 active; AID 1671463; in the data active = activation above about 40%
Lipid droplet: hepatic lipid droplet formation modulation | inhibition, % at 6.5 µM | AID 1656 | AML12 mouse hepatocytes, oleate lipid droplets, BODIPY imaging | 0.4% of 240,000 active;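 active = lipid droplet intensity inhibited by at least 50%, with more than 500 cells counted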
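Assay system: AML12 mouse liver cells | Compound dosing: One dose, 6.5 µM compound | Read-out basis: Droplet intensity reduction, % inhibition | Measured by: Fluorescence imaging, 20x objective, two fields per well | Schedule: Overnight treatment with compound plus oleate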
Lipid drop inh: hepatic lipid droplet formation inhibition, confirmed. shares compounds with Lipid droplet. 65% of 870 active. inhibition, % at 5.2 µM. AML12 mouse hepatocytes, BODIPY lipid droplet imaging; droplets induced with 100 µM oleic acid;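 active = inhibition of lipid droplet metric at least 50%, with more than 300 cells in each of four replicates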;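 also: plate controls were DMSO with oleic acid for no effect and 5 µM Triacsin-C for full effect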
AML12 tox img: counter-screen for cytotoxicity in AML12 mouse hepatocytes; shares compounds with Lipid droplet; DAPI nuclear morphology cytotoxicity imaging; hits give high values; cells fed 100 µM oleate overnight; z-score at 5 µM; 3% of 870 active; AID 463200; in the data active = z-score above about 6.3;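 also: compound exposure lasted overnight at 37 °C before fixation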
AML12 tox conf: confirmation of cytotoxicity in AML12 mouse hepatocytes; AID 463219; 530 tested, under 10 active; AML12 mouse hepatocyte viability, ATP luminescence; cells loaded with 100 µM oleic acid; cytotoxicity, % at 50 µM; shares compounds with Lipid droplet;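 active = cytotoxicity above 50% in each of four replicates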;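 also: compound exposure lasted overnight at 37 °C before the ATP read; 0% = DMSO-treated cells and 100% = wells with no cells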
* hit, by the source's call; / = no result shown. The list is not random: actives were taken first. Their share in the collection is about 3%.

SMILES	aDG glyco up	GASC-1 inh	NR3A LBD binder	GC-B act	NPR1 activator	Lipid droplet	Lipid drop inh	AML12 tox img	AML12 tox conf
O=[N+]([O-])c1ccc(OC[C@@H](O)CN2CCC(C(O)(c3ccccc3)c3ccccc3)CC2)c(Cl)c1	/	/	/	-10	-14	/	/	/	/
COc1ccc(/C=C/S(=O)(=O)NCCc2ccccc2)c(CNC(=O)OC(C)(C)C)c1	/	/	/	-2	-6	/	/	/	/
c1ccc(-c2nc(N3CCOCC3)cc(N3CCOCC3)n2)cc1	0	-5	0	-10	-11	67*	92*	-0.2	25
COC(=O)c1ccccc1S(=O)(=O)NC(=O)[C@H]1O[C@@H](n2ccc(=O)[nH]c2=O)[C@H](O)[C@@H]1O	/	/	/	4	4	/	/	/	/
CCCCN1C(=O)NC(NC(=O)c2ccco2)(C(F)(F)F)C1=O (stereo unspecified)	0	-1	-1	3	5	/	/	/	/
C=C(C)[C@@H]1CC[C@]2(C(=O)O)CC[C@]3(C)C(CCC4[C@@]5(C)CC[C@H](O)C(C)(C)C5CC[C@]43C)C12 (stereo partly specified)	0	/	2	-6	-9	58*	20	0.66	/
C#CC1(O)C2C=C(OC)C(=O)C1C(c1ccccc1)C2C (stereo unspecified)	/	/	/	5	3	/	/	/	/
Cc1ccc(N=Nc2c(N)n[nH]c2N)cc1	0	-3	-2	-1	0	/	/	/	/
CC1(C)Oc2ccc3ccc(=O)oc3c2/C(=C/Nc2ccc(O)cc2)C1=O	-1	-3	-5	-15	-44	56*	94*	-0.42	-12
COc1ccc(-c2coc3c(C(=O)Nc4cccc(NS(C)(=O)=O)c4)cccc23)c(C)c1	0	/	/	2	-6	/	/	/	/
CCCC1O[C@@H]2C[C@H]3[C@@H]4CCC5=CC(=O)C=C[C@]5(C)[C@H]4[C@@H](O)C[C@]3(C)[C@]2(C(=O)CO)O1 (stereo partly specified)	0	3	4	-5	-2	118*	113*	2.3	22
Cc1ccccc1/C=N/Nc1nc2ccccc2[nH]1	0	-39	-6	-7	-2	-3	/	/	/
COc1ccccc1C(=O)NC1CCCCN(Cc2ccc(OC(F)(F)F)cc2)C1=O (stereo unspecified)	/	/	/	-1	-7	/	/	/	/
CC(C)(C)C(=O)Nc1nc2c(s1)COc1ccccc1-2	1	-11	-1	-7	-2	55*	106*	-0.72	0
Cc1ccccc1Cn1nc(C)c(NC(=O)C2c3ccccc3Oc3ccccc32)c1C	0	9	4	-1	-2	81*	100*	-0.32	-4
CCCc1cc(N2CCOCC2)n2nc(C)c(-c3ccccc3)c2n1	0	-4	0	-9	-9	64*	96*	0.76	-2
CCOC(=O)C1=C(C)NC(=O)NC1/C=C/c1ccccc1 (stereo unspecified)	0	-4	1	0	7	62*	24	-0.43	/
COc1ccccc1NC(=S)OCCN1CCCC12CCC(c1ccccc1)CC2 (stereo unspecified)	/	/	/	-6	-1	/	/	/	/
Cc1ccc(OCC(=O)N2CCC(C)CC2)c([N+](=O)[O-])n1	0	/	-2	2	2	/	/	/	/
O=C1CC(/C=C/c2ccccc2)(C(=O)NC2CCCC2)N1c1ccc(S(=O)(=O)N2CCCC2)cc1 (stereo unspecified)	0	-5	-5	-3	5	90*	84*	-0.81	/
C#CCNC(=O)C[C@H]1C[C@@]2(C(=O)OC)C(=C[C@H](C3CCCC3)O[C@@H]2C)N(CCC2=CCCCC2)C1=O	/	/	/	-3	0	/	/	/	/
Cc1ccc(C(=O)NCCN2C(=O)C3C4C=CC(C4)C3C2=O)cc1 (stereo unspecified)	/	/	/	-7	0	/	/	/	/
CCCC(=O)NNC(=O)CCC(=O)NCc1ccccc1	0	0	0	-1	-1	/	/	/	/
Cc1cccc(NC(=O)CSc2nc3ccccc3nc2N2CCCC2)c1C	0	-2	-1	0	7	55*	63	-0.26	/
Nn1c(SCc2ccc([N+](=O)[O-])cc2)nnc1-c1n[nH]c2c1CCC2	/	/	/	-12	-2	/	/	/	/
SMILES	aDG glyco up	GASC-1 inh	NR3A LBD binder	GC-B act	NPR1 activator	Lipid droplet	Lipid drop inh	AML12 tox img	AML12 tox conf
COc1ccc(CCNC(=O)CCOc2cc(C)ccc2C)cc1OC	0	1	1	-7	-3	68*	91*	-0.092	12
COc1ccc(-c2cc(C(F)(F)F)nc(N3CCCCCC3)n2)cc1	0	8	-1	-5	-3	/	/	/	/
CCOCC(=O)Nc1nc2ccc(S(C)(=O)=O)cc2s1	0	5	0	6	-1	6	/	/	/
CN(C1=C(NC(=O)c2ccc(Cl)cc2)C(=O)c2ccccc2C1=O)c1ccccc1	0	9	-18	-6	-12	69*	91*	-0.93	/
CN(C(=O)CSc1nc2ccccc2c(=O)n1-c1ccc(F)cc1)C1CCS(=O)(=O)C1 (stereo unspecified)	0	/	1	0	0	/	/	/	/
CCN(C[C@H]1N[C@@](C)(C(=O)OC)[C@H]2C(=O)N(C)C(=O)[C@@H]12)C(=O)Nc1ccc(F)cc1	0	9	1	1	1	/	/	/	/
Cc1ccc2nc(-c3ccncc3)c(Nc3ccccc3)n2c1	1	1	-1	-9	-14	-1	/	/	/
CCOc1cc(C(=O)Nc2ccc(C(=O)NCCN(CC)CC)cc2)ccc1OCC(=O)N1CCOCC1	0	/	0	-1	1	/	/	/	/
O=C(Nc1cc(C(F)(F)F)ccc1F)C1CCCCC1	0	-10	-1	-3	3	9	/	/	/
Cc1cc(N2CCN(C)CC2)n2nc(-c3ccc(Cl)cc3)nc2n1	0	5	2	-2	-10	61*	22	-0.26	/
COc1ccc(C(=O)CCC(=O)Nc2ccc(N3CCCCC3)cc2)cc1OC	0	-9	2	0	-1	92*	108*	0.0011	11
COc1ccc(CCN2C(=O)CC(N3CCOCC3)C2=O)cc1OC (stereo unspecified)	0	8	1	2	3	51*	25	-0.31	/
c1ccc(-c2c[nH]c3ccc(OCCN4CCOCC4)c(-c4ccccc4)c23)cc1	/	/	/	-4	-3	/	/	/	/
N=C1S/C(=C\c2ccccc2)C(=O)N1c1ccc(F)cc1	0	-1	5	3	-4	15	/	/	/
COC(=O)C1=C(C(=O)OC)SC(=C2C(=S)C(C)(C)N(C(=O)C(C)C)c3ccccc32)S1	-1	35	3	0	-4	57*	102*	0.57	17
